Columns and labels:
[1] = target: Aurora kinase B (Homo sapiens) (UniProt Q96GD4); experiment: Inhibition of Aurora-B (unknown origin) assessed as residual activity at 1 uM relative to control
[2] = tested on: T47D; experiment: Antiproliferative activity against human T47D cells after 3 days by sulforhodamine B assay; type: functional; conditions: 72 h
[3] = tested on: TK-10; experiment: Antiproliferative activity against human TK10 cells after 3 days by sulforhodamine B assay; type: functional; conditions: TK-10, 72 h
[4] = tested on: OVCAR-8; experiment: Antiproliferative activity against human OVCAR8 cells after 3 days by sulforhodamine B assay; type: functional; conditions: OVCAR-8, 72 h
Outline: (§1)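 Tested in the NCI 60 cell line panel. GI50 is the concentration giving 50% inhibition of cell growth, and values are the mean of two series of tests.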

[5] = tested on: LOX IMVI; experiment: Antiproliferative activity against human LOXIMVI cells after 3 days by sulforhodamine B assay; type: functional; conditions: 72 h; outline: as §1
[6] = tested on: SNB-75; experiment: Antiproliferative activity against human SNB75 cells after 3 days by sulforhodamine B assay; type: functional; conditions: SNB-75, 72 h
[7] = tested on: HCT-15; experiment: Antiproliferative activity against human HCT15 cells after 3 days by sulforhodamine B assay; type: functional; conditions: HCT-15, 72 h; outline: as §1
[8] = tested on: HCT-116; experiment: Antiproliferative activity against human HCT116 cells after 3 days by sulforhodamine B assay; type: functional; conditions: HCT-116, 72 h; outline: as §1
[9] = target: Serine/threonine-protein kinase Sgk1 (Homo sapiens) (UniProt O00141); experiment: Inhibition of human SGK assessed as residual activity at 1 uM relative to control
[10] = target: Ribosomal protein S6 kinase alpha-1 (Homo sapiens) (UniProt Q15418); experiment: Inhibition of human Rsk1 assessed as residual activity at 1 uM relative to control
[11] = target: MAP kinase-activated protein kinase 5 (Homo sapiens) (UniProt Q8IW41); experiment: Inhibition of human PRAK assessed as residual activity at 1 uM relative to control
[12] = target: Protein kinase C iota type (Homo sapiens) (UniProt P41743); experiment: Inhibition of human PKCiota assessed as residual activity at 1 uM relative to control
[13] = target: Protein kinase C gamma type (Homo sapiens) (UniProt P05129); experiment: Inhibition of human PKCgamma assessed as residual activity at 1 uM relative to control
[14] = target: Serine/threonine-protein kinase PAK 3 (Homo sapiens) (UniProt O75914); experiment: Inhibition of human PAK3 assessed as residual activity at 1 uM relative to control
[15] = target: Serine/threonine-protein kinase PAK 4 (Homo sapiens) (UniProt O96013); experiment: Inhibition of human PAK4 assessed as residual activity at 1 uM relative to control
[16] = target: Serine/threonine-protein kinase 3 (Homo sapiens) (UniProt Q13188); experiment: Inhibition of human MST2 assessed as residual activity at 1 uM relative to control
[17] = target: Mitogen-activated protein kinase kinase kinase 9 (Homo sapiens) (UniProt P80192); experiment: Inhibition of human MLK1 assessed as residual activity at 1 uM relative to control
[18] = Antiproliferative activity against human LXFL 529L cells after 3 days by SRB assay; type: functional, cell-based; conditions: 72 h
Outline: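 Cells grown at 37 °C, 5% CO2, with 10% heat-inactivated FBS: LXFL529L in RPMI 1640, MCF7 and HT29 in DMEM. Seeded, allowed 24 h growth, then exposed to the drug at various concentrations for 3 days in serum medium. Fixed with TCA for 1 h at 4 °C, stained with 0.4% SRB, eluted in 10 mM Tris pH 10.5, read at 570 nm as % T/C. IC50 taken from dose–response curves of at least three independent experiments.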

[19] = target: Dual specificity mitogen-activated protein kinase kinase 6 (Homo sapiens) (UniProt P52564); experiment: Inhibition of human MKK6 assessed as residual activity at 1 uM relative to control
[20] = target: Tyrosine-protein kinase Mer (Homo sapiens) (UniProt Q12866); experiment: Inhibition of human Mer assessed as residual activity at 1 uM relative to control
[21] = target: Serine/threonine-protein kinase 10 (Homo sapiens) (UniProt O94804); experiment: Inhibition of human LOK assessed as residual activity at 1 uM relative to control
[22] = target: Tyrosine-protein kinase Lyn (Homo sapiens) (UniProt P07948); experiment: Inhibition of human Lyn assessed as residual activity at 1 uM relative to control
[23] = target: Tyrosine-protein kinase JAK2 (Homo sapiens) (UniProt O60674); experiment: Inhibition of human JAK2 assessed as residual activity at 1 uM relative to control
[24] = target: Interleukin-1 receptor-associated kinase 1 (Homo sapiens) (UniProt P51617); experiment: Inhibition of human IRAK1 assessed as residual activity at 1 uM relative to control
[25] = target: G protein-coupled receptor kinase 6 (Homo sapiens) (UniProt P43250); experiment: Inhibition of human GRK6 assessed as residual activity at 1 uM relative to control
[26] = target: Tyrosine-protein kinase Fyn (Homo sapiens) (UniProt P06241); experiment: Inhibition of human Fyn assessed as residual activity at 1 uM relative to control
[27] = target: RAF proto-oncogene serine/threonine-protein kinase (Homo sapiens) (UniProt P04049); experiment: Inhibition of human c-RAF assessed as residual activity at 1 uM relative to control
[28] = target: Mast/stem cell growth factor receptor Kit (Homo sapiens) (UniProt P10721); experiment: Inhibition of human cKit assessed as residual activity at 1 uM relative to control
[29] = target: Dual specificity protein kinase CLK3 (Homo sapiens) (UniProt P49761); experiment: Inhibition of human CLK3 assessed as residual activity at 1 uM relative to control
[30] = target: Casein kinase I isoform gamma-3 (Homo sapiens) (UniProt Q9Y6M4); experiment: Inhibition of human CK1gamma3 assessed as residual activity at 1 uM relative to control
[31] = target: Cyclin-dependent kinase 2/cyclin E1 (Homo sapiens) (UniProt P24864+P24941); experiment: Inhibition of human CDK2/cyclinE assessed as residual activity at 1 uM relative to control; type: protein-complex assay
[32] = target: Calcium/calmodulin-dependent protein kinase type II subunit delta (Homo sapiens) (UniProt Q13557); experiment: Inhibition of human CaMK2delta assessed as residual activity at 1 uM relative to control
[33] = target: Calcium/calmodulin-dependent protein kinase type 1D (Homo sapiens) (UniProt Q8IU85); experiment: Inhibition of human CaMK1delta assessed as residual activity at 1 uM relative to control
[34] = target: Calcium/calmodulin-dependent protein kinase type II subunit beta (Homo sapiens) (UniProt Q13554); experiment: Inhibition of human CaMK2beta assessed as residual activity at 1 uM relative to control
[35] = target: RAF proto-oncogene serine/threonine-protein kinase (Homo sapiens) (UniProt P04049); experiment: Inhibition of RAF1 (unknown origin) assessed as residual activity at 10 uM relative to control
[36] = target: Platelet-derived growth factor receptor alpha (Homo sapiens) (UniProt P16234); experiment: Inhibition of PDGFR-alpha (unknown origin) assessed as residual activity at 10 uM relative to control
[37] = target: Tyrosine-protein kinase JAK2 (Homo sapiens) (UniProt O60674); experiment: Inhibition of JAK2 (unknown origin) assessed as residual activity at 10 uM relative to control

RAF proto-oncogene serine/threonine-protein kinase (Homo sapiens), sequence (P04049 whole entry): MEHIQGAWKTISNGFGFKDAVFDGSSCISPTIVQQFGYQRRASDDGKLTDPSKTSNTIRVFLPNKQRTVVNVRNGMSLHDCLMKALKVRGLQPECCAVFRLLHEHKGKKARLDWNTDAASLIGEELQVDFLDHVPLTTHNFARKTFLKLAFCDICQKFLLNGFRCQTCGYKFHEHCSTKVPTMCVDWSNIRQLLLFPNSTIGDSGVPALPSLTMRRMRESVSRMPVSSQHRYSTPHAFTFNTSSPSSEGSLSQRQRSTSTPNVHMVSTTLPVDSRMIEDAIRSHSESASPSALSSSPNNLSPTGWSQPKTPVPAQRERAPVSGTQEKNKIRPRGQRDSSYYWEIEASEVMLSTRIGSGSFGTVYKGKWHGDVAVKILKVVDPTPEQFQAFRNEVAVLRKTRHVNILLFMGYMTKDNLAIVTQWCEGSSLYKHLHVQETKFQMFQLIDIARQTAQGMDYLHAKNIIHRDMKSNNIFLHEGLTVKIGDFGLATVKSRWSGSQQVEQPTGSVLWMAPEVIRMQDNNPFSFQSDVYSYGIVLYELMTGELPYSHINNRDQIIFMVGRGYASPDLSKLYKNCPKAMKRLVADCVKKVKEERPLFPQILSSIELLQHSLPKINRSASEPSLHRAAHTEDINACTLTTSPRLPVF
Tyrosine-protein kinase JAK2 (Homo sapiens), sequence (O60674 whole entry): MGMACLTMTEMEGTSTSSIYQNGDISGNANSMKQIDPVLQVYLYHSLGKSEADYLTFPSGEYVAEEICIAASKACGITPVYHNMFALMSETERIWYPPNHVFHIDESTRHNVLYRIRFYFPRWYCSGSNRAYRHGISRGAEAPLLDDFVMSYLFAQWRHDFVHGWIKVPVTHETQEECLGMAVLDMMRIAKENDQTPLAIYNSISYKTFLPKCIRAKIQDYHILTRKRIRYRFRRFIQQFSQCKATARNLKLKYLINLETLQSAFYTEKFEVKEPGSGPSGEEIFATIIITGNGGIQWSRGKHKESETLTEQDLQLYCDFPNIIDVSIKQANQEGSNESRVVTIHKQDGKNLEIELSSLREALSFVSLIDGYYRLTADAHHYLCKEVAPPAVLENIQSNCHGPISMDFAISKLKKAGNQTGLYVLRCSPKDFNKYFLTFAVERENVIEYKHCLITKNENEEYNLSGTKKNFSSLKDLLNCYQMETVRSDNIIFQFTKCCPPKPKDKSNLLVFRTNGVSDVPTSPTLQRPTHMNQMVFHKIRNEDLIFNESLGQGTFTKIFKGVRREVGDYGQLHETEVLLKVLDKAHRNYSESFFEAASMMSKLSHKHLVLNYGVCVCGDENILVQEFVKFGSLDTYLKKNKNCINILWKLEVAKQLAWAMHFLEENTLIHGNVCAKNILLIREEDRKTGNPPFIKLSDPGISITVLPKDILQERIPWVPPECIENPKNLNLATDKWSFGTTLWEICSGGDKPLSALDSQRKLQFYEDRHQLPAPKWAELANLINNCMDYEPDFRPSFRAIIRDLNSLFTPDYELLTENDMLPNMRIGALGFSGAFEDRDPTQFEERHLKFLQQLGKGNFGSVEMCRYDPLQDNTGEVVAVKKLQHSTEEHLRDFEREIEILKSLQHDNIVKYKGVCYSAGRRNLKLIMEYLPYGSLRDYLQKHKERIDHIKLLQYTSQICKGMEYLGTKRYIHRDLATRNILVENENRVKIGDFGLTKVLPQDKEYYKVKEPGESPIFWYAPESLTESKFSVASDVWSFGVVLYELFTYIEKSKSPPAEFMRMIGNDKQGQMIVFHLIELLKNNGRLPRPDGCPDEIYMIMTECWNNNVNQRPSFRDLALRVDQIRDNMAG
Serine/threonine-protein kinase 3 (Homo sapiens), sequence (Q13188 whole entry): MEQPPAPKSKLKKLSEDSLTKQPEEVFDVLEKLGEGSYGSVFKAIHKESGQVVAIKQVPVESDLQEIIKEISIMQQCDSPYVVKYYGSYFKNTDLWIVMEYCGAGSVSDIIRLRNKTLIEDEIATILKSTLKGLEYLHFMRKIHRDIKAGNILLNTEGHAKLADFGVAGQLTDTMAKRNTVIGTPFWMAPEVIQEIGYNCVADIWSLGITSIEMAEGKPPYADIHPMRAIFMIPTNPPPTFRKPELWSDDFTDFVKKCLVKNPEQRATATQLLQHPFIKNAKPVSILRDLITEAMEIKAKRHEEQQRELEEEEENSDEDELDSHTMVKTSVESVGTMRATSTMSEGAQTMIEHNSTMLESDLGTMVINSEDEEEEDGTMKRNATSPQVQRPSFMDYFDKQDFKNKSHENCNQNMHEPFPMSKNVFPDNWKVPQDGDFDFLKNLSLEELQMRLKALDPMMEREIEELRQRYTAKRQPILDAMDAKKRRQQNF
MAP kinase-activated protein kinase 5 (Homo sapiens), sequence (Q8IW41 whole entry): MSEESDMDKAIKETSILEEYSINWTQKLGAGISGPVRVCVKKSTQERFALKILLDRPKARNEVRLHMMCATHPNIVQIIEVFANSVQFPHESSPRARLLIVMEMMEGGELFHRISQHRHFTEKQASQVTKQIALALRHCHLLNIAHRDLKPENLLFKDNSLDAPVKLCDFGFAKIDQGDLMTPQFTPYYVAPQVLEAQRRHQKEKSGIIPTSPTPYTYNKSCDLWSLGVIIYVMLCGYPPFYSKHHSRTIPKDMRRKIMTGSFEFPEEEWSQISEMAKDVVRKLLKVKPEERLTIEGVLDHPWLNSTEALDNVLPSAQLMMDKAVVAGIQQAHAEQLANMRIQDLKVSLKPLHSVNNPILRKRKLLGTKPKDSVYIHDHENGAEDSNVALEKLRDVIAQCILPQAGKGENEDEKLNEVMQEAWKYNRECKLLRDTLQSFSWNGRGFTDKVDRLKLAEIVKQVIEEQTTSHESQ
Dual specificity protein kinase CLK3 (Homo sapiens), sequence (P49761 whole entry, looked up, canonical isoform): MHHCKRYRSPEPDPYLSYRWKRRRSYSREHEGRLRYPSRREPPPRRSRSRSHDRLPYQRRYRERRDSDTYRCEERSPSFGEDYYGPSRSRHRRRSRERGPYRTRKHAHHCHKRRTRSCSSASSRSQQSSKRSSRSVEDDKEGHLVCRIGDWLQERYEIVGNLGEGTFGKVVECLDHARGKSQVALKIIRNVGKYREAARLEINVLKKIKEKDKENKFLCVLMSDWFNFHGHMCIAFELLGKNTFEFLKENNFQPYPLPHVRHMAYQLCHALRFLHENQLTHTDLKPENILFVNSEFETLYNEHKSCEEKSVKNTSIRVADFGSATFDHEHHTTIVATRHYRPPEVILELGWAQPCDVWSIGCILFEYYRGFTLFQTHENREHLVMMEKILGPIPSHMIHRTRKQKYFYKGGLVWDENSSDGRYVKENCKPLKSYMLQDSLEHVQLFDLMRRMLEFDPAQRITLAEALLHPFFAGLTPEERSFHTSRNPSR
Calcium/calmodulin-dependent protein kinase type 1D (Homo sapiens), sequence (Q8IU85 whole entry, looked up): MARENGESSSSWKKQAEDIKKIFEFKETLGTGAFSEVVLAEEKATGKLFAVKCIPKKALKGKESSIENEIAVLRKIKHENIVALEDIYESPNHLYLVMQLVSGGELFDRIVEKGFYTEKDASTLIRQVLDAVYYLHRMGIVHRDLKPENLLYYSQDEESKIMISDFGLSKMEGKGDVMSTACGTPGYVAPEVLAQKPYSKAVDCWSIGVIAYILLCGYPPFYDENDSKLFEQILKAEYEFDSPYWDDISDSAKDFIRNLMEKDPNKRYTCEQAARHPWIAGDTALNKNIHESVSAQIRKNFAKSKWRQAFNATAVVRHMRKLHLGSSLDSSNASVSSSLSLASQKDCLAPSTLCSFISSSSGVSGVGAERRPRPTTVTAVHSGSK
Mitogen-activated protein kinase kinase kinase 9 (Homo sapiens), sequence (P80192 whole entry, looked up): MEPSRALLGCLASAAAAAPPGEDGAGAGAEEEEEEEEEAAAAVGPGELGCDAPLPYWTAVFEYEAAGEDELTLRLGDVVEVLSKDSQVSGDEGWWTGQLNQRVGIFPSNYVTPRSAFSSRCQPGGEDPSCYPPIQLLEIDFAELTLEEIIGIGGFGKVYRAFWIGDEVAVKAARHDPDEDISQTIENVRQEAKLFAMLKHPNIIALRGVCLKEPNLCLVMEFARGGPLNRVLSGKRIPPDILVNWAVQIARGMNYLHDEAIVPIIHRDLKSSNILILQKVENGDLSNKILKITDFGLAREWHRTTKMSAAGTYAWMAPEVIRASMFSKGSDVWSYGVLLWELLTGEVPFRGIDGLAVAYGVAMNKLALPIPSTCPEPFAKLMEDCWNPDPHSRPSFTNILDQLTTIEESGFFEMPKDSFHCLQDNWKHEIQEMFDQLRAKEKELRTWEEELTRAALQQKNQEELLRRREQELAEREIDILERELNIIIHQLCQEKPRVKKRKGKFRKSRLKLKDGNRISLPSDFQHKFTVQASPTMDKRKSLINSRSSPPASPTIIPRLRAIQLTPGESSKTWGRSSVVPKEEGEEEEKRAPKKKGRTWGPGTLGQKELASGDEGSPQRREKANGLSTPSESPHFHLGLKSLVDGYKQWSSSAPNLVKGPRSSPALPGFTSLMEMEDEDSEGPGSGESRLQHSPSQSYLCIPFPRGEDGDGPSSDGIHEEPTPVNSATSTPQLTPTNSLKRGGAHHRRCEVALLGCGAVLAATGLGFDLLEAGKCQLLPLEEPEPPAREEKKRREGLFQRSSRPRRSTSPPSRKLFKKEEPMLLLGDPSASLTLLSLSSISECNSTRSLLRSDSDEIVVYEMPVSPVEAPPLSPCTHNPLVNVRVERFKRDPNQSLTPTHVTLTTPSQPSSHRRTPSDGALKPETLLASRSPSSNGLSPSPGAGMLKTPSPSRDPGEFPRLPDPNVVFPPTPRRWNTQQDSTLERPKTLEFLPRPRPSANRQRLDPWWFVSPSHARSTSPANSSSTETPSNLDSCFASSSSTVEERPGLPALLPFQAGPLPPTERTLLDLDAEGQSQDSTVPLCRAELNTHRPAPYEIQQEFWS

SMILES: O=C1Nc2ncccc2/C1=C1/Nc2ncccc2C1=O
- Activity [1]: 108%
- GI50 [2]: 1.77 µM
- GI50 [3]: 2.27 µM
- GI50 [4]: 1.37 µM
- GI50 [5]: 0.338 µM
- GI50 [6]: 1.58 µM
- GI50 [7]: 0.575 µM
- GI50 [8]: 1.01 µM
- Activity [9]: 88%
- Activity [10]: 114%
- Activity [11]: 105%
- Activity [12]: 92%
- Activity [13]: 114%
- Activity [14]: 111%
- Activity [15]: 108%
- Activity [16]: 105%
- Activity [17]: 61%
- IC50 [18]: 0.06 µM
- Activity [19]: 87%
- Activity [20]: 95%
- Activity [21]: 93%
- Activity [22]: 123%
- Activity [23]: 91%
- Activity [24]: 89%
- Activity [25]: 94%
- Activity [26]: 124%
- Activity [27]: 73%
- Activity [28]: 83%
- Activity [29]: 86%
- Activity [30]: 37%
- Activity [31]: 79%
- Activity [32]: 110%
- Activity [33]: 70%
- Activity [34]: 99%
- Activity [35]: 86%
- Activity [36]: 88%
- Activity [37]: 92%

Reference: ChEMBL document CHEMBL3098105, “7,7'-Diazaindirubin--a small molecule inhibitor of casein kinase 2 in vitro and in cells” (Bioorg Med Chem, 2014)
